According to ChEMBL document CHEMBL4043206, “Anticancer potential of aminomethylidene-diazinanes I. Synthesis of arylaminomethylidene of diazinetriones and its cytotoxic effects tested in glioblastoma cells” (Bioorg Med Chem, 2017):

What was measured:
[1] = Solubility in organic solvents; type: physicochemical
LN-229 [2] = assay: Cytotoxicity against human LN229 cells assessed as cell viability at 1 ug/ml incubated for 72 hrs by Guava ViaCount reagent based flow cytometry; type: functional; settings: LN-229, 72 h, read-out: Activity
Outline: (§1)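 Cells kept as semi-confluent monolayers in DMEM with 10% FBS, 50 U/ml penicillin and […], at 37 °C under 5% CO₂. Seeded at 2 × 10⁴ cells per well in 24-well plates. Compounds were made up as 10 mg/ml DMSO stocks, diluted into medium to a final 1 or 10 μg/ml, and left on the cells for 72 h.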

[3] = Solubility in water; type: physicochemical; settings: buffer
LN-229 [4] = assay: Cytotoxicity against human LN229 cells assessed as cell viability at 10 ug/ml incubated for 72 hrs by Guava ViaCount reagent based flow cytometry; type: functional; settings: LN-229, 72 h, read-out: Activity; outline: as §1

SMILES	solubility [1]	viability at 1 µg/mL (LN-229 [2]) [%]	solubility [3]	viability at 10 µg/mL (LN-229 [4]) [%]
CN1C(=O)C(=CNc2ccccc2)C(=O)N(C)C1=O	Insoluble	95	Insoluble	96.1
CN1C(=O)/C(=C/Nc2cccc3ccccc23)C(=O)NC1=S		90		78.3
O=C1NC(=S)NC(=O)C1=CNc1ccc2cc3ccccc3cc2c1		83.3		11
O=C1NC(=O)C(=CNc2cccc3c2C(=O)c2ccccc2C3=O)C(=O)N1		31.9		22.1
O=C1NC(=S)NC(=O)C1=CNc1ccc(-c2ccccc2)cc1		95.3		13.8
CN1C(=O)/C(=C/Nc2ccc3ccccc3c2)C(=O)NC1=S		94.6		84.5
CN1C(=O)NC(=O)/C(=C\Nc2ccc3ccccc3c2)C1=O		90		56
CN1C(=O)NC(=O)/C(=C/Nc2ccccc2)C1=O	Insoluble	94.9	Insoluble	95
CN1C(=O)C(=CNc2ccc3c(c2)C(=O)c2ccccc2C3=O)C(=O)N(C)C1=O		92.4		68.3
CN1C(=O)NC(=O)/C(=C\Nc2cccc3ccccc23)C1=O		89		94.5
O=C1NC(=S)NC(=O)C1=CNc1ccc2ccccc2c1		96.5		94.4
O=C1NC(=S)NC(=O)C1=CNc1cccc2c1C(=O)c1ccccc1C2=O		65		48.6
CN1C(=O)NC(=O)/C(=C\Nc2ccc(-c3ccccc3)cc2)C1=O		96.9		93.5
CN1C(=O)/C(=C\Nc2ccccc2)C(=O)NC1=S	Insoluble	94.3	Insoluble	94.3
CN1C(=O)/C(=C/Nc2ccc3c(c2)C(=O)c2ccccc2C3=O)C(=O)NC1=S		80.8		17.2
O=C1NC(=O)N(c2ccc([N+](=O)[O-])cc2)C(=O)/C1=C/Nc1cccc2c1C(=O)c1ccccc1C2=O		75.8		10.4
O=C1NC(=O)N(c2ccccc2)C(=O)/C1=C/Nc1cccc2c1C(=O)c1ccccc1C2=O		66.3		29.2
O=C1NC(=O)N(c2ccccc2)C(=O)/C1=C/Nc1ccc2c(c1)C(=O)c1ccccc1C2=O		87.6		76.5
O=C1NC(=O)C(=CNc2ccc3c(c2)C(=O)c2ccccc2C3=O)C(=O)N1		82.9		17.2

SMILES	solubility [1]	viability at 1 µg/mL (LN-229 [2]) [%]	solubility [3]	viability at 10 µg/mL (LN-229 [4]) [%]
CN1C(=O)NC(=O)/C(=C\Nc2ccc3cc4ccccc4cc3c2)C1=O		60.3		9.4
CN1C(=O)/C(=C/Nc2ccc(-c3ccccc3)cc2)C(=O)NC1=S		97		89.6
CN1C(=O)C(=CNc2ccc3cc4ccccc4cc3c2)C(=O)N(C)C1=O		88.1		60.8
CN1C(=O)/C(=C/Nc2ccc3cc4ccccc4cc3c2)C(=O)NC1=S		75		3.7
CN1C(=O)NC(=O)/C(=C\Nc2ccc3c(c2)C(=O)c2ccccc2C3=O)C1=O		89.7		28.9
CN1C(=O)C(=CNc2ccc(-c3ccccc3)cc2)C(=O)N(C)C1=O		94.8		94.6
CN1C(=O)C(=CNc2cccc3c2C(=O)c2ccccc2C3=O)C(=O)N(C)C1=O		94.7		86.3
O=C1NC(=O)N(c2ccc([N+](=O)[O-])cc2)C(=O)/C1=C/Nc1ccc2c(c1)C(=O)c1ccccc1C2=O		88.2		61.8
O=C1NC(=O)C(=CNc2ccccc2)C(=O)N1	Insoluble	96.2	Insoluble	96.1
O=C1NC(=O)C(=CNc2cccc3ccccc23)C(=O)N1		93.2		95.1
O=C1NC(=O)C(=CNc2ccc3ccccc3c2)C(=O)N1		92.4		82.4
CN1C(=O)C(=CNc2ccc3ccccc3c2)C(=O)N(C)C1=O		90.5		86.6
O=C1NC(=S)NC(=O)C1=CNc1ccc2c(c1)C(=O)c1ccccc1C2=O		87.4		12.3
CN1C(=O)/C(=C/Nc2cccc3c2C(=O)c2ccccc2C3=O)C(=O)NC1=S	Insoluble		Insoluble	
O=C1NC(=O)C(=CNc2ccc(-c3ccccc3)cc2)C(=O)N1		92.6		85.5
CN1C(=O)C(=CNc2cccc3ccccc23)C(=O)N(C)C1=O		94.5		95.4
O=C1NC(=S)NC(=O)C1=CNc1ccccc1	Insoluble	96.5	Insoluble	95.3
CN1C(=O)NC(=O)/C(=C\Nc2cccc3c2C(=O)c2ccccc2C3=O)C1=O		84.8		35.3
